The source of these data is ChEMBL document CHEMBL4390639, “Design, Synthesis, and Biological Evaluation of Novel Allosteric Protein Disulfide Isomerase Inhibitors” (J Med Chem, 2019).

In experiment [1] the test system is U-87 MG. As to the kind of experiment: Up regulation of HSPA6 gene expression in human U87MG cells at 10 uM incubated for 4 hrs followed by bromouridine addition during last 30 mins of incubation by TRIzol-reagent based Bru-Seq analysis relative to control. The format is functional, U-87MG ATCC. A digest of the protocol:
(§1)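 U87MG cells exposed to compound or DMSO vehicle for 4 h, with 2 mM bromouridine added for the final 30 min. Total RNA isolated with TRIzol; Bru-labelled nascent RNA captured on anti-BrdU antibody-conjugated magnetic beads and sequenced. Transcript abundance expressed as RPKM relative to DMSO. Experiment performed once.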

The subject of experiment [2] is U-87 MG. As to the kind of experiment: Up regulation of HSPA1B gene expression in human U87MG cells at 10 uM incubated for 4 hrs followed by bromouridine addition during last 30 mins of incubation by TRIzol-reagent based Bru-Seq analysis relative to control. The format is functional, U-87MG ATCC. A digest of the protocol: as §1
The subject of experiment [3] is U-87 MG. As to the kind of experiment: Up regulation of CTH gene expression in human U87MG cells at 10 uM incubated for 4 hrs followed by bromouridine addition during last 30 mins of incubation by TRIzol-reagent based Bru-Seq analysis relative to control. The format is functional, U-87MG ATCC. Put shortly:
as §1

In experiment [4] the test system is U-87 MG. Description: Up regulation of BAG3 gene expression in human U87MG cells at 10 uM incubated for 4 hrs followed by bromouridine addition during last 30 mins of incubation by TRIzol-reagent based Bru-Seq analysis relative to control. The format is functional, U-87MG ATCC. A digest of the protocol:
as §1

In experiment [5] the test system is U-87 MG. As to the kind of experiment: Up regulation of ALOXE3 gene expression in human U87MG cells at 10 uM incubated for 4 hrs followed by bromouridine addition during last 30 mins of incubation by TRIzol-reagent based Bru-Seq analysis relative to control. In kind it is functional, U-87MG ATCC. Put shortly: as §1
In experiment [6] the test system is U-87 MG. Description: Up regulation of NUPR1 gene expression in human U87MG cells at 10 uM incubated for 4 hrs followed by bromouridine addition during last 30 mins of incubation by TRIzol-reagent based Bru-Seq analysis relative to control. The format is functional, U-87MG ATCC. A digest of the protocol: as §1
For experiment [7], the system named is U-87 MG. As to the kind of experiment: Up regulation of TM4SF19-TCTEX1D2 gene expression in human U87MG cells at 10 uM incubated for 4 hrs followed by bromouridine addition during last 30 mins of incubation by TRIzol-reagent based Bru-Seq analysis relative to control. In kind it is functional, U-87MG ATCC. Put shortly:
(§2)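 U87MG cells treated 4 h with test compound (10 or 16 μM, as per line) or DMSO; 2 mM bromouridine added for final 30 min. Total RNA isolated with TRIzol, Bru-labelled nascent RNA captured with anti-BrdU antibody magnetic beads and sequenced; transcript abundance (RPKM) compared with DMSO control. Single experiment.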

In experiment [8] the test system is U-87 MG. As to the kind of experiment: Down regulation of SLITRK5 gene expression in human U87MG cells at 10 uM incubated for 4 hrs followed by bromouridine addition during last 30 mins of incubation by TRIzol-reagent based Bru-Seq analysis relative to control. The format is functional, U-87MG ATCC. A digest of the protocol: (§3)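 Nascent transcription (Bru-seq) in U87MG cells: treatment at 10 μM for 4 h, with 2 mM bromouridine added for the final 30 min. Total RNA isolated with TRIzol; Bru-labelled RNA captured using anti-BrdU antibody on magnetic beads, then sequenced. Transcript traces reported as RPKM compared with DMSO-treated cells. Single experiment.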

The subject of experiment [9] is U-87 MG. As to the kind of experiment: Down regulation of ST8SIA4 gene expression in human U87MG cells at 10 uM incubated for 4 hrs followed by bromouridine addition during last 30 mins of incubation by TRIzol-reagent based Bru-Seq analysis relative to control. In kind it is functional, U-87MG ATCC. A digest of the protocol:
as §3

The test system of experiment [10] is U-87 MG. Description: Down regulation of LYPD6 gene expression in human U87MG cells at 10 uM incubated for 4 hrs followed by bromouridine addition during last 30 mins of incubation by TRIzol-reagent based Bru-Seq analysis relative to control. In kind it is functional, U-87MG ATCC.
Experiment [11] has as its system U-87 MG. Description: Down regulation of HLA-DQB1 gene expression in human U87MG cells at 10 uM incubated for 4 hrs followed by bromouridine addition during last 30 mins of incubation by TRIzol-reagent based Bru-Seq analysis relative to control. The format is functional, U-87MG ATCC.
Experiment [12] has as its system U-87 MG. As to the kind of experiment: Down regulation of FBXO43 gene expression in human U87MG cells at 10 uM incubated for 4 hrs followed by bromouridine addition during last 30 mins of incubation by TRIzol-reagent based Bru-Seq analysis relative to control. The format is functional, U-87MG ATCC. A digest of the protocol:
as §1

For experiment [13], the system named is U-87 MG. Description: Down regulation of MYBL1 gene expression in human U87MG cells at 10 uM incubated for 4 hrs followed by bromouridine addition during last 30 mins of incubation by TRIzol-reagent based Bru-Seq analysis relative to control. In kind it is functional, U-87MG ATCC. Put shortly: as §3
Experiment [14] concerns U-87 MG. Description: Down regulation of E2F8 gene expression in human U87MG cells at 10 uM incubated for 4 hrs followed by bromouridine addition during last 30 mins of incubation by TRIzol-reagent based Bru-Seq analysis relative to control. The format is functional, U-87MG ATCC.
The test system of experiment [15] is U-87 MG. Description: Down regulation of CCNA2 gene expression in human U87MG cells at 10 uM incubated for 4 hrs followed by bromouridine addition during last 30 mins of incubation by TRIzol-reagent based Bru-Seq analysis relative to control. The format is functional, U-87MG ATCC.
Experiment [16] deals with U-87 MG. Description: Up regulation of NMRAL2P gene expression in human U87MG cells at 10 uM incubated for 4 hrs followed by bromouridine addition during last 30 mins of incubation by TRIzol-reagent based Bru-Seq analysis relative to control. In kind it is functional, U-87MG ATCC. Put shortly: as §3
The test system of experiment [17] is U-87 MG. Description: Up regulation of SLC7A11 gene expression in human U87MG cells at 16 uM incubated for 4 hrs followed by bromouridine addition during last 30 mins of incubation by TRIzol-reagent based Bru-Seq analysis relative to control. In kind it is functional, U-87MG ATCC. A digest of the protocol:
as §2

For experiment [18], the system named is U-87 MG. Description: Up regulation of TRIM16L gene expression in human U87MG cells at 16 uM incubated for 4 hrs followed by bromouridine addition during last 30 mins of incubation by TRIzol-reagent based Bru-Seq analysis relative to control. The format is functional, U-87MG ATCC.
The subject of experiment [19] is U-87 MG. As to the kind of experiment: Up regulation of CYYR1-AS1 gene expression in human U87MG cells at 16 uM incubated for 4 hrs followed by bromouridine addition during last 30 mins of incubation by TRIzol-reagent based Bru-Seq analysis relative to control. In kind it is functional, U-87MG ATCC. Put shortly: as §1
Experiment [20] relates to U-87 MG. As to the kind of experiment: Down regulation of AC139722.1 gene expression in human U87MG cells at 16 uM incubated for 4 hrs followed by bromouridine addition during last 30 mins of incubation by TRIzol-reagent based Bru-Seq analysis relative to control. The format is functional, U-87MG ATCC. Put shortly:
as §1

In experiment [21] the test system is U-87 MG. As to the kind of experiment: Down regulation of CYP1B1 gene expression in human U87MG cells at 16 uM incubated for 4 hrs followed by bromouridine addition during last 30 mins of incubation by TRIzol-reagent based Bru-Seq analysis relative to control. In kind it is functional, U-87MG ATCC.
Experiment [22] deals with U-87 MG. Description: Down regulation of CD83 gene expression in human U87MG cells at 16 uM incubated for 4 hrs followed by bromouridine addition during last 30 mins of incubation by TRIzol-reagent based Bru-Seq analysis relative to control. The format is functional, U-87MG ATCC.
Experiment [23] deals with U-87 MG. Description: Down regulation of RAD51 gene expression in human U87MG cells at 16 uM incubated for 4 hrs followed by bromouridine addition during last 30 mins of incubation by TRIzol-reagent based Bru-Seq analysis. In kind it is functional, cell-based. Conditions: U-87MG ATCC. Put shortly:
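Bru-seq in U87MG cells treated at 16 μM for 4 h; 2 mM bromouridine present during the last 30 min. TRIzol total RNA, then anti-BrdU bead capture of labelled RNA and sequencing. Readout is RPKM traces versus DMSO control. Performed once.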

Experiment [24] relates to U-87 MG. Description: Down regulation of E2F1 gene expression in human U87MG cells at 16 uM incubated for 4 hrs followed by bromouridine addition during last 30 mins of incubation by TRIzol-reagent based Bru-Seq analysis. In kind it is functional, cell-based. Conditions: U-87MG ATCC.

Molecules are shown by their SMILES. Active and inactive are the calls of the source. The calls are words filed in the database; no cut-off is given here.

Regarding `CCCCCN(CCCCC)S(=O)(=O)c1ccc(C(=O)/C=C/c2cccc(C#N)c2)cc1`, the “fold change (FC)” value worked out at 464.7 in experiment [1]; 107.2 in experiment [2]; 17.7 in [3]; 17.1 in experiment [4]; 17 in experiment [5]; 11.8 in experiment [6]. Besides, the “fold change (FC)” value in [7] was found to be 8.7; in experiment [8] it was 3.6; in experiment [9] it was 3.1; in experiment [10], 3.1; in [11] it was 2.9; in [12], 2.7. Besides, the entries for the “fold change (FC)” value in [13], in experiment [14] and in experiment [15] were 2.6, 2.4 and 2.3, respectively. The same molecule showed a log2FC in [16] of 2.72.
In the case of `COC(=O)c1cccc(/C=C/C(=O)c2cccc(O)c2)c1`, the “fold change (FC)” value was determined as 21.2 in experiment [17]; 4.9 in experiment [18]; 4.3 in experiment [19]; 4.7 in experiment [20]; 2.8 in experiment [21]; 2.7 in experiment [22]. The result in [23] and in [24] was Active.
